The subject of data set [1] is MKN-45. Put plainly: Cytotoxicity against human MKN45 cells assessed as cell viability at 1.5 uM after 72 hrs by MTT assay relative to control. To be noted: MKN-45, 72 h, read-out: Activity. Format: functional. Summed up:
(§1)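 Cells grown in DMEM with 10% heat-inactivated FCS and penicillin/streptomycin at 37 °C, 5% CO2, and used in log phase. Seeded in 96-well plates and exposed to compounds at 5 μM and 1.5 μM for 72 h. MTT added, formazan dissolved in DMSO, OD read at 570 nm, and survival rate calculated. Average of at least three independent experiments.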
(In general: Tetrazolium dyes change colour on reduction, which living cells bring about.)

Data set [2] has as its system HeLa. The data set is described as follows: Cytotoxicity against human HeLa cells assessed as cell viability at 5 uM after 72 hrs by MTT assay relative to control. Format: functional. Conditions: read-out: Activity. Summed up:
as §1

The subject of data set [3] is HeLa. The data set is described as follows: Induction of apoptosis in human HeLa cells assessed as increase in ratio of sub-G0 to G1 phase at 5 uM after 48 to 72 hrs by propidium iodide staining based FACS analysis. Format: functional, cell-based. Background: A flow cytometer gives signals particle by particle.
Data set [4] relates to HeLa. Put plainly: Inhibition of protein synthesis in human HeLa cells assessed as decrease in puromycin-incorporated neo-synthesized proteins preincubated for 2 hrs followed by puromycin addition and measured after 10 mins by chemiluminescence assay. Format: functional, cell-based. Summed up: (§2)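 HeLa cells at 70-80% confluence treated with compound for 2 h (range 1-10 μM), then pulsed with 10 μg/mL puromycin for 10 min. After ice-cold PBS washes, lysates run on SDS-PAGE and immunoblotted with anti-puromycin antibody (1:100, overnight, 4 °C) and HRP anti-mouse IgG. Read by enhanced chemiluminescence.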

Data set [5] in a line: Cytotoxicity against human JHH7 cells assessed as reduction in cell viability after 72 hrs by MTT assay. Format: functional, cell-based. Conditions: JHH7, 72 h.
The subject of data set [6] is HeLa. Put plainly: Cytotoxicity against human HeLa cells assessed as reduction in cell viability after 72 hrs by MTT assay. Format: functional, cell-based.
The subject of data set [7] is U-87 MG. The data set is described as follows: Cytotoxicity against human U87 cells assessed as cell viability at 1.5 uM after 72 hrs by MTT assay relative to control. Format: functional, U-87MG ATCC. To be noted: read-out: Activity. Summed up:
as §1

Data set [8] relates to U-87 MG. The data set is described as follows: Cytotoxicity against human U87 cells assessed as cell viability at 5 uM after 72 hrs by MTT assay relative to control. Format: functional, U-87MG ATCC. To be noted: read-out: Activity. The procedure, abridged:
as §1

For data set [9], the system named is MKN-45. Put plainly: Cytotoxicity against human MKN45 cells assessed as cell viability at 5 uM after 72 hrs by MTT assay relative to control. Format: functional. Conditions: MKN-45, 72 h, read-out: Activity. Summed up: as §1
The nature of data set [10]: Cytotoxicity against human KBV cells assessed as reduction in cell viability after 72 hrs by MTT assay. Format: functional, cell-based.
A short description of data set [11]: Cytotoxicity against human KBV cells assessed as cell viability at 5 uM after 72 hrs by MTT assay relative to control. Format: functional. Conditions: read-out: Activity. Summed up: as §1
The subject of data set [12] is U-87 MG. Put plainly: Cytotoxicity against human U87 cells assessed as reduction in cell viability after 72 hrs by MTT assay. Format: functional, cell-based, U-87MG ATCC.
The nature of data set [13]: Cytotoxicity against human KBV cells assessed as cell viability at 1.5 uM after 72 hrs by MTT assay relative to control. Format: functional. To be noted: read-out: Activity. Summed up:
as §1

A short description of data set [14]: Toxicity in BALB/c mouse xenografted with human HeLa cells assessed as body weight at 25 mg/kg, ig bid measured every 3 days (reference value: 21.2 +/- 1.5 g). Conditions: in vivo, po, 72 h. Format: organism-based.
The subject of data set [15] is HeLa. Put plainly: Antitumor activity against human HeLa cells xenografted in BALB/c mouse assessed as tumor growth inhibition at 50 mg/kg, ig bid measured every 3 days relative to control. Format: functional. Conditions: po, 72 h, read-out: TGI. On the technique in general: A xenograft is tissue or cells of one species grown in another, often human tumour cells in immunodeficient mice.

Data set [16] concerns HeLa. Put plainly: Induction of apoptosis in human HeLa cells assessed as increase in early apoptotic cells at 2 uM after 24 hrs by TUNEL staining based fluorescence microscopic analysis. Format: functional, cell-based. Summed up: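 HeLa cells seeded at 2×10^4 cells/well on cover slips and grown 24 h, then treated at 2 μM for 24 h. Fixed, permeabilized, and incubated with TUNEL reaction mixture (labeling enzyme plus labeled dUTP) at 37 °C for 1 h. DAPI counterstain, and TUNEL-positive cells viewed by fluorescence microscopy.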

Data set [17] concerns HeLa. Put plainly: Antitumor activity against human HeLa cells xenografted in BALB/c mouse assessed as tumor growth inhibition at 25 mg/kg, ig bid measured every 3 days relative to control. Format: functional. To be noted: po, 72 h, read-out: TGI.
The nature of data set [18]: Toxicity in BALB/c mouse xenografted with human HeLa cells assessed as body weight at 50 mg/kg, ig bid measured every 3 days (reference value: 21.2 +/- 1.5 g). Format: organism-based. To be noted: in vivo, po, 72 h.
Data set [19] has as its system MKN-45. Put plainly: Cytotoxicity against human MKN45 cells assessed as reduction in cell viability after 72 hrs by MTT assay. Format: functional, cell-based. Conditions: MKN-45, 72 h.
Data set [20] has as its system HeLa. Put plainly: Cytotoxicity against human HeLa cells assessed as cell viability at 1.5 uM after 72 hrs by MTT assay relative to control. Format: functional. Conditions: read-out: Activity. Summed up:
as §1

The next data set has as its system Staphylococcus aureus. Put plainly: Antibacterial activity against Staphylococcus aureus. Format: functional.
A short description of data set [21]: Cytotoxicity against HEK293 cells assessed as reduction in cell viability after 72 hrs by MTT assay. Format: cell-based. Conditions: human.
Data set [22] has as its system HeLa. Put plainly: Inhibition of protein synthesis in human HeLa cells assessed as decrease in puromycin-incorporated neo-synthesized proteins at 5 uM preincubated for 2 hrs followed by puromycin addition and measured after 10 mins by chemiluminescence assay. Format: functional, cell-based. Summed up: as §2

The structures appear in SMILES notation. Converted amounts (≈) assume the structure as drawn. The source made the active and inactive calls. No cut-off for these calls is given here.

As a reminder, the IC50 is the concentration that inhibits the measured activity by half. As usually defined, the MIC is the least concentration at which growth counts as inhibited. A lower MIC goes with greater potency. Broadly, the CC50 is the concentration giving 50% cytotoxicity.

As to `CC(=O)O[C@H]1C[C@@]2(C)[C@@H](C[C@@H](O)[C@H]3[C@@]4(C)CC[C@@H](OC(=O)CCN)[C@@H](C)[C@@H]4CC[C@@]32C)/C1=C(\CCC=C(C)C)C(=O)OCc1ccccc1`, the viability at 1.5 µM came to 23% with MKN-45 [1], 10% in the data set with U-87 MG [7], 14% in data set [13] and 32% in the data set with HeLa [20]. For the same compound, the viability at 5 µM in the data set with HeLa [2] was determined as 13%; in the data set on U-87 MG [8], 9%; with MKN-45 [9], 5%; in data set [11], 12%. For the same compound, the result in the data set with HeLa [3] and with HeLa [16] was Active. Also, the inhibition entry in the data set with HeLa [4] is “Dose-dependent effect”. Further, the 50% inhibitory concentration (IC50) in data set [5] came to 3.18 µM; with HeLa [6], 3.57 µM; in [10], 1.26 µM; in the data set with U-87 MG [12] it was 2.4 µM; in the data set on MKN-45 [19] it was 1.28 µM. Besides, the Activity was 20.4 g in data set [14] and 20.5 g in data set [18]. For the same compound, in the data set with HeLa [15], the inhibition in vivo at 50 mg/kg is 45.5%. Also, the inhibition in vivo at 25 mg/kg in the data set with HeLa [17] was 35.4%.
For `CC(=O)O[C@H]1C[C@@]2(C)[C@@H](C[C@@H](O)[C@H]3[C@@]4(C)CC[C@@H](OC(=O)CN)[C@@H](C)[C@@H]4CC[C@@]32C)/C1=C(\CCC=C(C)C)C(=O)OCc1ccccc1`, the viability at 1.5 µM with MKN-45 [1] came out at 95%; with U-87 MG [7] it was 94%; in data set [13], 97%; in the data set with HeLa [20], 100%. For the same compound, the viability at 5 µM in the data set on HeLa [2] came out at 96%; in the data set with U-87 MG [8], 41%; with MKN-45 [9], 93%; in data set [11] it was 28%. The MIC in the data set with Staphylococcus aureus was greater than 32 µg/mL. Also, the half-maximal cytotoxic concentration (CC50) at 72 h in data set [21] came to 10.8 µg/mL (≈ 16.3 µM).
`CC(=O)O[C@H]1C[C@@]2(C)[C@@H](C[C@@H](O)[C@H]3[C@@]4(C)CC[C@@H](O)[C@@H](C)[C@@H]4CC[C@@]32C)/C1=C(\CCC=C(C)C)C(=O)O` [FUSIDIC ACID]: the viability at 1.5 µM in the data set with MKN-45 [1] was found to be 80%; in the data set on U-87 MG [7], 92%; in [13], 71%; in the data set with HeLa [20], 70%. Also, the viability at 5 µM in the data set on HeLa [2] was 73%; in the data set with U-87 MG [8], 87%; in the data set on MKN-45 [9], 83%; in data set [11], 67%. For the same compound, the result with HeLa [3] and in the data set with HeLa [16] was inactive. The IC50 (in data set [5]; in the data set with HeLa [6]; in data set [10]; in the data set on U-87 MG [12]; with MKN-45 [19]) was greater than 100 µM throughout. This compound also returned a minimal inhibitory concentration (MIC) in the data set with Staphylococcus aureus of no more than 0.25 µg/mL. Further, in [21], the 50% cytotoxic concentration (CC50) at 72 h is greater than 32 µg/mL. Further, in the data set on HeLa [22], the inhibition result is “inactive”.

The record behind these values is ChEMBL document CHEMBL4325897, “Discovery, synthesis of novel fusidic acid derivatives possessed amino-terminal groups at the 3-hydroxyl position with anticancer activity” (Eur J Med Chem, 2019).
